# A selection: hits, their analogues and other compounds. The true share with any hit is near 1.9%.
# STEP inh – STEP phosphatase inhibitors, primary screen, biochemical, fluorescence intensity, uHTS; Tyrosine-protein phosphatase non-receptor type 5 (Homo sapiens), P54829; recombinant STEP, OMFP fluorogenic substrate; inhibition, % at 20 µM; 0.25% of 360,000 active; AID 588621, 2011;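 active = inhibition at 20 µM, scaled per plate between control wells, above about 37%, limit read from the data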;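 also: 0% = DMSO with enzyme and substrate and 100% = substrate only without enzyme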
#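 Test system: STEP tyrosine phosphatase / Reagent: OMFP at 25 µM / Doses: 20 µM, 1% DMSO / Read-out: percent inhibition scaled to no-enzyme and uninhibited-enzyme controls, plate-pattern corrected / Detection: FITC-channel fluorescence of OMFP product / Medium: Bis-Tris buffer pH 6.0, 2.5 mM DTT, 0.005% Tween 20 / Schedule: 20 min at room temperature, dark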
# LMPTP block – LMPTP phosphatase inhibitors, primary screen, biochemical, fluorescence intensity, uHTS | 0.22% of 360,000 active | inhibition, % at 20 µM | Low molecular weight phosphotyrosine protein phosphatase (Homo sapiens), P24666 | recombinant LMPTP-A, OMFP fluorogenic substrate;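 active = compounds that cut the enzyme signal by at least half of the control window in the single-dose screen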;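 also: plate controls were DMSO wells with enzyme plus substrate for no effect and substrate without enzyme for full effect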
#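 Assay system: LMPTP-A enzyme. Input: 0.625 nM LMPTP-A final. Probe or stimulus: 400 µM OMFP. Compound dosing: single 20 µM dose. Schedule: 50 min dark incubation at room temperature. Detection: fluorescence intensity of OMFP turnover product. Read-out: percent inhibition versus substrate-only and uninhibited controls. Benchmarks: no-enzyme low control, uninhibited high control.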
# CSN inh – inhibitors of CSN-mediated cullin deneddylation, primary screen, biochemical, fluorescence polarization, uHTS. COP9 signalosome complex subunit 5 (Homo sapiens), Q92905. Purified CSN, SCF-Nedd8-OG deneddylation. inhibition, % at 12.5 µM. 0.38% of 360,000 active. AID 651999, 2013;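 active = pattern-corrected inhibition above about 35%, with an unprinted fluorescence ratio check between 0.5 and 1.5, limit read from the data, passing the limit was not always enough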;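 also: 0% = enzyme with substrate and 100% = substrate without enzyme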
#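 Test system: Human Csn5 produced in HEK293T cells | Compound: 12.5 µM single point | Times: 90 min, room temperature | Signal: Fluorescence polarization readout | Read-out basis: % inhibition of substrate cleavage by Csn5 | Controls: no-enzyme wells high, enzyme-with-substrate wells low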
# DNMT1 block – human DNMT1 methyltransferase inhibitors, primary screen, biochemical, molecular beacon, fluorescence, HinP1I cleavage, uHTS. inhibition (reported as % activation of signal), % at 10 µM. 0.83% of 360,000 active. DNA (cytosine-5)-methyltransferase 1 (Homo sapiens), P26358. AID 588458, 2011
# Scp1 inh – Scp-1 phosphatase inhibitors, primary screen, biochemical, colorimetric, uHTS; Carboxy-terminal domain RNA polymerase II polypeptide A small phosphatase 1 (Homo …; Recombinant Scp1, phosphopeptide, malachite green phosphate absorbance; inhibition, % at 20 µM; 0.88% of 340,000 active; AID 493091, 2011;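 active = inhibition above about 50% at 20 µM, limit read from the data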;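 also: plate controls were DMSO wells with enzyme for no effect and wells lacking enzyme for full effect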
#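 System: SCP-1 catalytic domain; Reagent: Phospho 17-mer peptide substrate; Doses: one concentration, 20 µM, with 1.0% DMSO; Incubation: 45 min room-temperature reaction, 5 min colour, 30 min stabiliser; Signal: Phosphate-binding colour reagent, absorbance read at 630 nm.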
# SUMO1-SIM PPI – modulators of SUMO1 protein-protein interactions, primary screen, biochemical, uHTS | Small ubiquitin-related modifier 1 (Homo sapiens), P63165 | SUMO1 binding to a labelled peptide, TR-FRET, 1 h | inhibition, % at 20 µM | 0.33% of 360,000 active; in the data active = inhibition above about 37%
# Target sequence (P63165 whole entry, looked up): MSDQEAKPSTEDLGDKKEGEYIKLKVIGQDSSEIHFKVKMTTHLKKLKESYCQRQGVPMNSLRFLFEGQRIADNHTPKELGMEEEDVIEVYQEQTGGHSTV
# DNMT1 interf DR – spectral interference with molecular beacon fluorescence, dose response, artefact control for DNMT1 inhibitor project, biochemical, fluorescent molecular beacon | AID 602382, 2012 | 200 tested, under 10 active | spectral interference counter-screen | IC50, µM | shares compounds with DNMT1 block; call rule not given here
# DNMT1 inh conf – DNMT1 methyltransferase inhibitor retest, confirmation, biochemical, molecular beacon, fluorescence, single concentration | shares compounds with DNMT1 block | DNMT1 molecular beacon HinP1I cleavage | inhibition, % at 10 µM | AID 602385, 2012 | 8% of 2,300 active;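 active = average inhibition of at least 30% in the single-concentration confirmation test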
# Beacon interf – counter-screen for DNMT1 inhibitors: spectral interference | activation (fluorescence interference), % at 10 µM | 1% of 2,300 active | DNMT1 molecular beacon spectral interference counterscreen, fluorescence 485/520 | AID 602387 | shares compounds with DNMT1 block;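 active = activation of at least 30% at 10 µM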;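 also: DNMT1 catalytic domain with a HinP1I cleavage step and a FAM/dabcyl DNA beacon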
# CSN5 deneddyl – Csn5 deneddylation inhibitors, confirmation, biochemical, fluorescence polarization, single concentration, SCF-Nedd8OG substrate. shares compounds with CSN inh. Csn5 deneddylation of SCF-Nedd8OG, 90 min. inhibition, % at 16.6 µM. 62% of 540 active;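 also: 0% = DMSO with enzyme and 100% = no enzyme wells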
# MMP2 cntr CSN – MMP-2 protease inhibition counter-screen, confirmation, counter-screen for CSN deneddylation inhibitor project, biochemical, fluorescence, single concentration; shares compounds with CSN inh; recombinant MMP-2, FRET substrate fluorescence, 60 min; inhibition, % at 16.6 µM; 33% of 540 active; AID 720655, 2013;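 active = corrected plate-normalized z-score of 5 or more, or -5 or less, or inhibition of 15% or more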;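 also: plate controls were DMSO wells with enzyme for no effect and buffer wells lacking MMP-2 for full effect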
# Thrombin cntr – blocks bovine thrombin in a CSN deneddylation counter-screen; shares compounds with CSN inh; bovine thrombin cleavage of Ub4-pepOG, fluorescence polarization; inhibition, % at 16.6 µM; 49% of 540 active;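 active = inhibition at or above a set limit, with a fluorescence interference ratio between 0.5 and a set maximum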
# Target sequence (P00735 whole entry, looked up): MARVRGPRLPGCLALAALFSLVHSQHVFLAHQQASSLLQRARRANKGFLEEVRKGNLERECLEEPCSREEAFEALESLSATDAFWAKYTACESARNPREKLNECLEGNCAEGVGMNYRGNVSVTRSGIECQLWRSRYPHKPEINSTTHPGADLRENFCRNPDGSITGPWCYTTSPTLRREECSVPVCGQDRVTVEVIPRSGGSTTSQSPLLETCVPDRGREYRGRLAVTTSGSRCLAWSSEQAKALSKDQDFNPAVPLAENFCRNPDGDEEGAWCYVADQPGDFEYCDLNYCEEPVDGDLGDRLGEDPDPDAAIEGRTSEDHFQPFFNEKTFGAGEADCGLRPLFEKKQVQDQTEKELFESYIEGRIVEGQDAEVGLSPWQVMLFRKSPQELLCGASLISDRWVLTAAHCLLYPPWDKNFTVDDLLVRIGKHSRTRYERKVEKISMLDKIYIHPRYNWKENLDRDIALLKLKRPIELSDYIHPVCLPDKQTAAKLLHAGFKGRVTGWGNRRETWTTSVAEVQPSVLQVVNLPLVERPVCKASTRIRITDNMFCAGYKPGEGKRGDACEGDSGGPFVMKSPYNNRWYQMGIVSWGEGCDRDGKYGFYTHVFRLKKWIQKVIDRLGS
# Active calls of the source: *; · = not tested or not shown; ! = a repeat was not active. Rule as the data show it, unless noted: active = inhibition above about 50%; inactive = the rest.
SMILES,STEP inh,LMPTP block,CSN inh,DNMT1 block,Scp1 inh,SUMO1-SIM PPI,DNMT1 inh conf,Beacon interf,CSN5 deneddyl,MMP2 cntr CSN,Thrombin cntr,others
CC(C)c1ccc(OCC(=O)Nc2c3c(nn2C(C)(C)C)CS(=O)(=O)C3)cc1,0.0,0.2,-0.3,1.0,1.8,-3.0,·,·,·,·,·,
O=c1[nH]c(Nc2ccccc2)cc2cc(Br)ccc12,29.4,31.6,48.5*,92.0*,1.6,37.2,-0.2,0.1,60.9*,3.4,-43.5,
C=C/C(C)=C/C[C@H]1C(=C)CCC2[C@](C)(C(=O)O)CCC[C@@]21C (stereo partly drawn),-1.1,1.6,23.5,89.3*,12.2,13.8,1.9,-6.9,·,·,·,
Cc1cc(C(=O)N/N=C/c2ccc(-c3ccc(C)c(Cl)c3)o2)n[nH]1,0.2,4.6,1.0,38.4,11.2,-2.6,·,·,·,·,·,
Cc1cccc(N=C2NC(=O)/C(=C/C=C/c3ccco3)S2)c1,0.4,6.3,52.9*,85.1*,15.3,13.7,14.4,1.4,87.7*,-4.0,2.5,
COc1cc(/C=C2\C(=O)N(c3cccc(C(=O)O)c3)N=C2C)ccc1OCc1ccccc1,3.2,2.9,2.7,19.3,·,34.9,·,·,·,·,·,
CCc1nc2c(OCc3ccc(OC(F)F)cc3)cccn2c1N(C)C(=O)c1cccs1,2.2,0.3,0.1,-7.3,·,5.0,·,·,·,·,·,
CCOC(=O)Nc1sc(C)nc1-c1ccccc1,3.0,-1.6,-1.6,2.0,0.2,-2.3,·,·,·,·,·,
COc1ccc(OC)c(-n2c(SCC(=O)Nc3cccc(S(N)(=O)=O)c3)nc3ccccc3c2=O)c1,13.0,0.8,0.8,67.0*,-4.3,3.3,1.9,2.4,·,·,·,
Cc1cc(C(=O)N/N=C/c2cc(Br)ccc2OC(=O)c2ccccc2Cl)n[nH]1,5.2,6.3,8.5,29.8,-7.1,2.0,·,·,·,·,·,
Cc1cc(-c2nc3c4c5c(sc4[nH]c(=O)n3n2)CCC5)c(C)o1,1.5,5.9,36.0*,65.7*,58.5*,16.4,4.2,0.2,91.9*,3.9,-20.0,
CCOc1ccc(NC(=S)Nc2ccc3nsnc3c2)cc1,8.2,7.9,43.9*,85.1*,-5.2,50.0*,-0.6,-1.5,95.4*,34.6*,-24.1,
O=C1CCCC(O)=C1C=NCc1ccccc1,-0.2,0.8,-0.2,0.6,-4.2,-4.6,·,·,·,·,·,
O=C(COc1ncnc2ccc(Br)cc12)NCc1ccco1,1.6,-2.3,-1.7,3.8,-7.4,-0.5,·,·,·,·,·,
O=C(CSCc1ccc(Cl)cc1)Nc1ccc(-c2nnc(-c3ccccc3)o2)cc1,13.8,16.9,15.4,72.2*,30.7,3.7,1.8,-0.5,·,·,·,
C/C(=N\NC(=O)c1ccc(NS(=O)(=O)c2cccs2)cc1)c1ccc(C(C)(C)C)cc1,-2.3,0.4,6.5,4.4,-1.2,5.0,·,·,·,·,·,
O=C(CCCN1C(=O)/C(=C/c2ccco2)SC1=S)Nc1cccc(C(=O)O)c1,17.8,5.6,44.8*,86.1*,51.2*,50.3*,0.5,-3.9,80.0*,25.1*,0.9,
O=C(COC(=O)c1ccc(S(=O)(=O)NCc2ccco2)cc1)Nc1ccccc1OC(F)F,-0.1,0.7,2.4,5.7,8.1,2.1,·,·,·,·,·,
COc1ccccc1Nc1cc2cc(Br)ccc2c(=O)[nH]1,17.3,9.3,53.0*,68.7*,11.4,22.7,-0.1,3.3,70.0*,9.9,-24.7,
COc1ccc(OC)c(Nc2cc3ccccc3c(=O)[nH]2)c1,3.4,2.2,26.1,14.4,-3.6,4.5,·,·,·,·,·,
Cc1ccc2nc(C3CCN(S(=O)(=O)c4ccc5ccccc5c4)CC3)[nH]c2c1,3.9,4.0,-2.3,1.3,5.7,10.4,·,·,·,·,·,
COc1cc2c(C#N)c(N3CCCC3)nc(N)c2c(N)n1,18.0,28.8,35.0*!,99.2*,-0.5,55.5*,2.8,3.5,67.5*,-45.1*,-40.9,
CCC(c1nnc(SCC(=O)Nc2cc(S(C)(=O)=O)ccc2Cl)n1Cc1ccccc1)N(C)C (stereo not drawn),-2.7,-8.5,8.3,-12.1,-4.2,-151.0,·,·,·,·,·,
CCOC(=O)N1CCC(NS(=O)(=O)c2ccc(C#N)cc2)CC1,-2.0,-2.9,3.3,0.5,-1.2,0.8,·,·,·,·,·,
CCc1ccc(NC(=O)C2CCN(S(=O)(=O)c3c(C)noc3C)CC2)cc1,-0.8,1.5,4.3,1.2,-10.3,0.4,·,·,·,·,·,
COc1ccc(N=C2NC(=O)/C(=C\C=C\c3ccco3)S2)cc1,5.6,32.1,45.8*,79.7*,25.2,23.7,3.5,-4.2,84.4*,14.2,3.8,
O=C(N/N=C/c1cc(Cl)ccc1O)c1ccc(Br)cc1,91.1*,71.8*,44.3*,81.3*,98.2*,4.9,9.2,3.7,31.5,39.0*,16.4*,
CCC1=NN2C(=N)/C(=C\c3ccc(SCc4ccco4)o3)C(=O)N=C2S1,16.8,42.1,78.0*,107.6*,43.5,53.9*,5.8,2.8,45.2,16.2*,17.2*,

# Bioassay records: PubChem, Sanford-Burnham Center for Chemical Genomics
